Source: ChEMBL document CHEMBL1141667, “Synthesis and antimicrobial activities of 7-O-modified genistein derivatives” (2008)
≈ marks a conversion by molar mass, not a printed value.

What was measured:
Assay type in all cases: functional
Escherichia coli = experiment: Antibacterial activity against Escherichia coli after 24 hrs by MTT assay
How it was run: (§1)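 Broth microdilution MIC in MH medium. Compounds from a 50 mg/mL DMSO stock were serially diluted in medium. Inoculum was about 10⁵ cfu/mL, each concentration in triplicate, incubated at 37 °C for 24 h. MIC was read visually, then confirmed by adding PBS with 2 mg/mL MTT and incubating 4–5 h at room temperature. A compound-free medium control checked for any MTT effect on growth.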

Candida albicans = experiment: Antifungal activity against Candida albicans after 48 hrs by MTT assay
How it was run: (§2)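 Antifungal MIC by microdilution in RPMI-1640 medium. Compounds came from a 50 mg/mL DMSO stock and were serially diluted. Inoculum was about 10⁵ cfu/mL, with triplicate wells per concentration, incubated at 37 °C for 48 h. MIC was judged visually, followed by PBS containing 2 mg/mL MTT for 4–5 h at room temperature for the colorimetric read. A compound-free control tested MTT interference.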

Pseudomonas fluorescens = experiment: Antibacterial activity against Pseudomonas fluorescens after 24 hrs by MTT assay; how it was run: as §1
Aspergillus niger = experiment: Antifungal activity against Aspergillus niger after 48 hrs by MTT assay; how it was run: as §2
Trichophyton rubrum = experiment: Antifungal activity against Trichophyton rubrum after 48 hrs by MTT assay; how it was run: as §2
Bacillus subtilis = experiment: Antibacterial activity against Bacillus subtilis after 24 hrs by MTT assay; how it was run: as §1
Staphylococcus aureus = experiment: Antibacterial activity against Staphylococcus aureus after 24 hrs by MTT assay; how it was run: as §1

SMILES | MIC (Escherichia coli) [µg/mL] | MIC (Candida albicans) [µg/mL] | MIC (Pseudomonas fluorescens) [µg/mL] | MIC (Aspergillus niger) [µg/mL] | MIC (Trichophyton rubrum) [µg/mL] | MIC (Bacillus subtilis) [µg/mL] | MIC (Staphylococcus aureus) [µg/mL]
O=c1c(-c2ccc(O)cc2)coc2cc(OCCCn3ccnc3)cc(O)c12 | > 50 | > 50 | > 50 | > 50 | > 50 | > 50 | > 50
O=c1c(-c2ccc(O)cc2)coc2cc(OCCCBr)cc(O)c12 | > 50 | > 50 | > 50 | > 50 | > 50 | > 50 | > 50
CCCN(CCC)CCCCOc1cc(O)c2c(=O)c(-c3ccc(O)cc3)coc2c1 | > 50 | > 50 | 19.5 (≈ 45.8 µM) | > 50 | > 50 | 19.5 (≈ 45.8 µM) | 10.5 (≈ 24.7 µM)
O=c1c(-c2ccc(O)cc2)coc2cc(OCCCCBr)cc(O)c12 | > 50 | > 50 | > 50 | > 50 | > 50 | > 50 | > 50
O=c1c(-c2ccc(O)cc2)coc2cc(OCCN3CCCCC3)cc(O)c12 | > 50 | > 50 | > 50 | > 50 | > 50 | > 50 | > 50
O=c1c(-c2ccc(O)cc2)coc2cc(OCCN3CCOCC3)cc(O)c12 | > 50 | > 50 | > 50 | > 50 | > 50 | > 50 | > 50
O=c1c(-c2ccc(O)cc2)coc2cc(OCCCCn3cnc4ccccc43)cc(O)c12 | > 50 | > 50 | > 50 | > 50 | > 50 | > 50 | 21.3 (≈ 48.1 µM)
O=c1c(-c2ccc(O)cc2)coc2cc(OCCCN3CCCCC3)cc(O)c12 | > 50 | > 50 | > 50 | > 50 | > 50 | > 50 | > 50
CN1CCN(CCCOc2cc(O)c3c(=O)c(-c4ccc(O)cc4)coc3c2)CC1 | > 50 | > 50 | > 50 | > 50 | > 50 | 43 (≈ 105 µM) | > 50
O=c1c(-c2ccc(O)cc2)coc2cc(OCCCN3CCOCC3)cc(O)c12 | > 50 | > 50 | > 50 | > 50 | > 50 | > 50 | > 50
O=c1c(-c2ccc(O)cc2)coc2cc(OCCCN3CCNCC3)cc(O)c12 | > 50 | > 50 | > 50 | > 50 | > 50 | > 50 | 40 (≈ 101 µM)
CCCN(CCC)CCCOc1cc(O)c2c(=O)c(-c3ccc(O)cc3)coc2c1 | > 50 | > 50 | 45 (≈ 109 µM) | > 50 | > 50 | 32 (≈ 77.8 µM) | 15.3 (≈ 37.2 µM)
CN1CCN(CCCCOc2cc(O)c3c(=O)c(-c4ccc(O)cc4)coc3c2)CC1 | > 50 | > 50 | 37.4 (≈ 88.1 µM) | > 50 | > 50 | 30.3 (≈ 71.4 µM) | 27.2 (≈ 64.1 µM)
O=c1c(-c2ccc(O)cc2)coc2cc(OCCCCNCc3ccco3)cc(O)c12 | > 50 | > 50 | 12 (≈ 28.5 µM) | > 50 | > 50 | > 50 | 35.3 (≈ 83.8 µM)
O=c1c(-c2ccc(O)cc2)coc2cc(OCCCCn3ccnc3)cc(O)c12 | > 50 | > 50 | > 50 | > 50 | > 50 | > 50 | > 50
O=c1c(-c2ccc(O)cc2)coc2cc(OCCBr)cc(O)c12 | > 50 | > 50 | > 50 | > 50 | > 50 | > 50 | > 50
CCCN(CCC)CCOc1cc(O)c2c(=O)c(-c3ccc(O)cc3)coc2c1 | > 50 | > 50 | 47.5 (≈ 120 µM) | > 50 | > 50 | > 50 | 41.2 (≈ 104 µM)
CN1CCN(CCOc2cc(O)c3c(=O)c(-c4ccc(O)cc4)coc3c2)CC1 | > 50 | > 50 | > 50 | > 50 | > 50 | > 50 | 35.5 (≈ 89.5 µM)

SMILES | MIC (Escherichia coli) [µg/mL] | MIC (Candida albicans) [µg/mL] | MIC (Pseudomonas fluorescens) [µg/mL] | MIC (Aspergillus niger) [µg/mL] | MIC (Trichophyton rubrum) [µg/mL] | MIC (Bacillus subtilis) [µg/mL] | MIC (Staphylococcus aureus) [µg/mL]
O=c1c(-c2ccc(O)cc2)coc2cc(OCCn3ccnc3)cc(O)c12 | > 50 | > 50 | > 50 | > 50 | > 50 | > 50 | > 50
O=c1c(-c2ccc(O)cc2)coc2cc(OCCn3cnc4ccccc43)cc(O)c12 | > 50 | > 50 | > 50 | > 50 | > 50 | > 50 | > 50
CCCCN(CCCC)CCCOc1cc(O)c2c(=O)c(-c3ccc(O)cc3)coc2c1 | > 50 | > 50 | 18.5 (≈ 42.1 µM) | > 50 | > 50 | > 50 | 17.1 (≈ 38.9 µM)
O=c1c(-c2ccc(O)cc2)coc2cc(OCCCn3cnc4ccccc43)cc(O)c12 | > 50 | > 50 | > 50 | > 50 | > 50 | > 50 | > 50
O=c1c(-c2ccc(O)cc2)coc2cc(OCCCCN3CCCCC3)cc(O)c12 | > 50 | > 50 | > 50 | > 50 | > 50 | > 50 | > 50
O=c1c(-c2ccc(O)cc2)coc2cc(OCCCCN3CCNCC3)cc(O)c12 | > 50 | > 50 | 37.5 (≈ 91.4 µM) | > 50 | > 50 | 15.5 (≈ 37.8 µM) | 20.1 (≈ 49 µM)
O=c1c(-c2ccc(O)cc2)coc2cc(OCCCNCc3ccco3)cc(O)c12 | > 50 | > 50 | 10.5 (≈ 25.8 µM) | 45.5 (≈ 112 µM) | > 50 | 12.5 (≈ 30.7 µM) | 3.4 (≈ 8.35 µM)
O=c1c(-c2ccc(O)cc2)coc2cc(OCCNCc3ccco3)cc(O)c12 | > 50 | > 50 | > 50 | > 50 | > 50 | > 50 | > 50
O=c1c(-c2ccc(O)cc2)coc2cc(OCCN3CCCC3)cc(O)c12 | > 50 | > 50 | 28.5 (≈ 77.6 µM) | 39.8 (≈ 108 µM) | > 50 | > 50 | 49.6 (≈ 135 µM)
O=c1c(-c2ccc(O)cc2)coc2cc(OCCN3CCNCC3)cc(O)c12 | > 50 | > 50 | 23.5 (≈ 61.5 µM) | > 50 | > 50 | 47.5 (≈ 124 µM) | 17.5 (≈ 45.8 µM)
O=c1c(-c2ccc(O)cc2)coc2cc(OCCCCN3CCCC3)cc(O)c12 | > 50 | > 50 | 23.1 (≈ 58.4 µM) | > 50 | 48.5 (≈ 123 µM) | 38.5 (≈ 97.4 µM) | 23.7 (≈ 59.9 µM)
CCCCN(CCCC)CCOc1cc(O)c2c(=O)c(-c3ccc(O)cc3)coc2c1 | > 50 | > 50 | 37 (≈ 87 µM) | 41.6 (≈ 97.8 µM) | > 50 | 30 (≈ 70.5 µM) | 32.8 (≈ 77.1 µM)
O=c1c(-c2ccc(O)cc2)coc2cc(OCCCN3CCCC3)cc(O)c12 | > 50 | 20.5 (≈ 53.7 µM) | 20.5 (≈ 53.7 µM) | 23.5 (≈ 61.6 µM) | 21.5 (≈ 56.4 µM) | 48.5 (≈ 127 µM) | 18.5 (≈ 48.5 µM)
CCCCN(CCCC)CCCCOc1cc(O)c2c(=O)c(-c3ccc(O)cc3)coc2c1 | > 50 | > 50 | 13.2 (≈ 29.1 µM) | > 50 | > 50 | 3.7 (≈ 8.16 µM) | 1.7 (≈ 3.75 µM)
O=c1c(-c2ccc(O)cc2)coc2cc(OCCCCN3CCOCC3)cc(O)c12 | > 50 | > 50 | > 50 | > 50 | > 50 | 35.5 (≈ 86.3 µM) | 37.5 (≈ 91.1 µM)
O=c1c(-c2ccc(O)cc2)coc2cc(O)cc(O)c12 [GENISTEIN] | > 50 | > 50 | > 50 | > 50 | > 50 | > 50 | > 50
NC[C@H]1O[C@H](O[C@H]2[C@H](O)[C@@H](O[C@H]3O[C@H](CO)[C@@H](O)[C@H](N)[C@H]3O)[C@H](N)C[C@@H]2N)[C@H](O)[C@@H](O)[C@@H]1O [KANAMYCIN] | 3.9 (≈ 8.05 µM) | – | 3.9 (≈ 8.05 µM) | – | – | 1 (≈ 2.06 µM) | 1 (≈ 2.06 µM)
CC(=O)N1CCN(c2ccc(OCC3COC(Cn4ccnc4)(c4ccc(Cl)cc4Cl)O3)cc2)CC1 (stereo not given) [KETOCONAZOLE] | – | 3.9 (≈ 7.34 µM) | – | 7.8 (≈ 14.7 µM) | 3.9 (≈ 7.34 µM) | – | –
